Experimental data: ChEMBL document CHEMBL3352487, “Synthesis, antibacterial activity, and biological evaluation of formyl hydroxyamino derivatives as novel potent peptide deformylase inhibitors against drug-resistant bacteria” (Eur J Med Chem, 2014)
≈ marks a conversion by molar mass, not a printed value.

Assays:
Enterococcus faecalis = assay: Antimicrobial activity against Enterococcus faecalis Isolate 1 after 24 hrs by broth microdilution method; assay type: functional; conditions: Isolate 1, 24 h
Method in brief: (§1)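 Broth microdilution following NCCLS M7-A4; ATCC strains and clinical isolates from a provincial hospital.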

Staphylococcus aureus [1] = assay: Antimicrobial activity against Staphylococcus aureus isolate OGA833 after 24 hrs by broth microdilution method; assay type: functional; conditions: isolate OGA833, 24 h; method in brief: as §1
Mus musculus [2] = assay: Acute toxicity in KM mouse assessed as liver abnormality at 250 mg/kg, iv measured for 14 days by necropsy; assay type: organism-based; set-up: dose 250 mg/kg, route intravenous; conditions: in vivo, 336 h
Method in brief: (§2)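 Outbred KM mice (SPF, 20–25 g; nine male, ten female) given a single tail-vein injection of 100 or 250 mg/kg in PBS pH 6.5 with 20% DMSO over about 60 s. Behaviour, weight, coat colour, anal temperature, food and water intake, and urine and stool weight followed for 14 days. On day 14, gross necropsy of skin, lungs, heart, liver, kidneys and spleen.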

[3] = Volume of distribution at steady state in Sprague-Dawley rat at 5 mg/kg, iv; assay type: ADME, organism-based; set-up: dose 5 mg/kg, route intravenous; conditions: in vivo, read-out: Vdss
Haemophilus influenzae [4] = assay: Antimicrobial activity against Haemophilus influenzae H128 after 24 hrs by broth microdilution method; assay type: functional; conditions: H128, 24 h; method in brief: as §1
Streptococcus pneumoniae = assay: Antimicrobial activity against Streptococcus pneumoniae 1629 after 24 hrs by broth microdilution method; assay type: functional; conditions: Streptococcus pneumoniae, 1629, 24 h; method in brief: as §1
Staphylococcus aureus [5] = assay: Antimicrobial activity against Staphylococcus aureus isolate 306 after 24 hrs by broth microdilution method; assay type: functional; conditions: isolate 306, 24 h; method in brief: as §1
Haemophilus influenzae [6] = assay: Antimicrobial activity against Haemophilus influenzae Q1 after 24 hrs by broth microdilution method; assay type: functional; conditions: Q1, 24 h; method in brief: as §1
Staphylococcus aureus [7] = assay: Antimicrobial activity against Staphylococcus aureus isolate RN1024 after 24 hrs by broth microdilution method; assay type: functional; conditions: isolate RN1024, 24 h
Method in brief: (§3)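 Broth microdilution following NCCLS M7-A4, using ATCC strains and clinical isolates from a provincial hospital.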

Escherichia coli [8] = assay: Antimicrobial activity against Escherichia coli isolate 3 after 24 hrs by broth microdilution method; assay type: functional; conditions: isolate 3, 24 h; method in brief: as §1
Escherichia coli [9] = assay: Antimicrobial activity against Escherichia coli isolate 1 after 24 hrs by broth microdilution method; assay type: functional; conditions: isolate 1, 24 h; method in brief: as §1
Staphylococcus aureus [10] = assay: Antimicrobial activity against Staphylococcus aureus isolate A53 after 24 hrs by broth microdilution method; assay type: functional; conditions: isolate A53, 24 h; method in brief: as §3
Staphylococcus aureus [11] = assay: Antimicrobial activity against Staphylococcus aureus isolate 929035 after 24 hrs by broth microdilution method; assay type: functional; conditions: isolate 929035, 24 h; method in brief: as §1
Streptococcus pyogenes = assay: Antimicrobial activity against Streptococcus pyogenes 1308007P after 24 hrs by broth microdilution method; assay type: functional; method in brief: as §1
Staphylococcus aureus [12] = assay: Antimicrobial activity against Staphylococcus aureus isolate 929003 after 24 hrs by broth microdilution method; assay type: functional; conditions: isolate 929003, 24 h; method in brief: as §1
Moraxella catarrhalis = assay: Antimicrobial activity against Moraxella catarrhalis 1502 after 24 hrs by broth microdilution method; assay type: functional; conditions: Moraxella catarrhalis, 1502, 24 h; method in brief: as §1
[13] = AUC (0 to infinity) in Sprague-Dawley rat at 5 mg/kg, iv; assay type: ADME, organism-based; set-up: time infinity, dose 5 mg/kg, route intravenous; conditions: plasma
Staphylococcus aureus [14] = assay: Antimicrobial activity against Staphylococcus aureus isolate Ealing 32 after 24 hrs by broth microdilution method; assay type: functional; conditions: isolate Ealing 32, 24 h; method in brief: as §1
[15] = Solubility of the compound in artificial intestinal juice measured every 2 hrs for 12 hrs by HPLC analysis; assay type: physicochemical; conditions: simulated gi fluid
Staphylococcus aureus [16] = assay: Antimicrobial activity against Staphylococcus aureus isolate MN 1255 after 24 hrs by broth microdilution method; assay type: functional; conditions: isolate MN 1255, 24 h; method in brief: as §1
Staphylococcus aureus [17] = assay: Antimicrobial activity against Staphylococcus aureus OXFORD after 24 hrs by broth microdilution method; assay type: functional; method in brief: as §3
[18] = AUC (0 to t) in Sprague-Dawley rat at 5 mg/kg, iv; assay type: ADME, organism-based; set-up: dose 5 mg/kg, route intravenous; conditions: plasma
[19] = Acute toxicity in iv dosed KM mouse measured for 14 days; assay type: organism-based; conditions: in vivo
Method in brief: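 Outbred KM mice (SPF, 20–25 g; nine male, ten female) given a single tail-vein i.v. dose of 100 or 250 mg/kg, formulated in PBS pH 6.5 containing 20% DMSO. Behaviour, weight, coat, anal temperature, food and water intake, and excreta monitored daily for 14 days, then necropsy.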

Mus musculus [20] = assay: Acute toxicity in KM mouse assessed as heart abnormality at 250 mg/kg, iv measured for 14 days by necropsy; assay type: organism-based; set-up: dose 250 mg/kg, route intravenous; conditions: in vivo, 336 h; method in brief: as §2
Haemophilus influenzae [21] = assay: Antimicrobial activity against AcrA-deficient Haemophilus influenzae H128 after 24 hrs by broth microdilution method; assay type: functional; conditions: H128, 24 h; method in brief: as §1
[22] = Tmax in Sprague-Dawley rat at 25 mg/kg, po; assay type: ADME, organism-based; set-up: dose 25 mg/kg, route oral; conditions: in vivo
Staphylococcus aureus [23] = assay: Antimicrobial activity against Staphylococcus aureus MRSA08-12 in peritonitis mouse model assessed as mortality of host at 10 mg/kg, iv as single dose relative to control; assay type: functional
Method in brief: (§4)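 Outbred KM mice (20–25 g) infected i.p. with a 90–100% lethal dose (5 × 10^7 CFU/mL) in 0.5 mL brain heart infusion broth with 5% mucin. Single i.v. dose of 1.25–20 mg/kg in 20% DMSO, 0.1 mL. Ten mice per dose; daily monitoring for 14 days; ED50 from cumulative mortality by Bliss's method.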

[24] = AUC (0 to t) in Sprague-Dawley rat at 25 mg/kg, po; assay type: ADME, organism-based; set-up: dose 25 mg/kg, route oral; conditions: plasma
Enterococcus faecium = assay: Antimicrobial activity against Enterococcus faecium X7501 after 24 hrs by broth microdilution method; assay type: functional; conditions: X7501, 24 h; method in brief: as §1
[25] = Mean residence time (0 to t) in Sprague-Dawley rat at 5 mg/kg, iv; assay type: ADME, organism-based; set-up: dose 5 mg/kg, route intravenous; conditions: in vivo
[26] = Stability of the compound in artificial intestinal juice measured every 2 hrs for 12 hrs by HPLC analysis; assay type: physicochemical; conditions: simulated gi fluid
Staphylococcus aureus [27] = assay: Antimicrobial activity against Staphylococcus aureus isolate PAV 5 after 24 hrs by broth microdilution method; assay type: functional; conditions: isolate PAV 5, 24 h; method in brief: as §1
Staphylococcus aureus [28] = assay: Antimicrobial activity against methicillin-resistant Staphylococcus aureus after 24 hrs by broth microdilution method; assay type: functional; method in brief: as §3
Staphylococcus aureus [29] = assay: Antimicrobial activity against Staphylococcus aureus MRSA08-12 in peritonitis mouse model assessed as mortality of host at 20 mg/kg, iv as single dose relative to control; assay type: functional; method in brief: as §4
Staphylococcus aureus [30] = assay: Antimicrobial activity against Staphylococcus aureus after 24 hrs by broth microdilution method; assay type: functional; method in brief: as §1
Staphylococcus aureus [31] = assay: Antimicrobial activity against Staphylococcus aureus isolate SWEETING after 24 hrs by broth microdilution method; assay type: functional; method in brief: as §3
Staphylococcus aureus [32] = assay: Antimicrobial activity against Staphylococcus aureus isolate RUSSELL after 24 hrs by broth microdilution method; assay type: functional; method in brief: as §3
hERG (KCNH2) = hERG (KCNH2) (Homo sapiens, UniProt Q12809); assay: Inhibition of human ERG at 1 uM
Sequence of hERG (KCNH2) (Q12809 whole entry): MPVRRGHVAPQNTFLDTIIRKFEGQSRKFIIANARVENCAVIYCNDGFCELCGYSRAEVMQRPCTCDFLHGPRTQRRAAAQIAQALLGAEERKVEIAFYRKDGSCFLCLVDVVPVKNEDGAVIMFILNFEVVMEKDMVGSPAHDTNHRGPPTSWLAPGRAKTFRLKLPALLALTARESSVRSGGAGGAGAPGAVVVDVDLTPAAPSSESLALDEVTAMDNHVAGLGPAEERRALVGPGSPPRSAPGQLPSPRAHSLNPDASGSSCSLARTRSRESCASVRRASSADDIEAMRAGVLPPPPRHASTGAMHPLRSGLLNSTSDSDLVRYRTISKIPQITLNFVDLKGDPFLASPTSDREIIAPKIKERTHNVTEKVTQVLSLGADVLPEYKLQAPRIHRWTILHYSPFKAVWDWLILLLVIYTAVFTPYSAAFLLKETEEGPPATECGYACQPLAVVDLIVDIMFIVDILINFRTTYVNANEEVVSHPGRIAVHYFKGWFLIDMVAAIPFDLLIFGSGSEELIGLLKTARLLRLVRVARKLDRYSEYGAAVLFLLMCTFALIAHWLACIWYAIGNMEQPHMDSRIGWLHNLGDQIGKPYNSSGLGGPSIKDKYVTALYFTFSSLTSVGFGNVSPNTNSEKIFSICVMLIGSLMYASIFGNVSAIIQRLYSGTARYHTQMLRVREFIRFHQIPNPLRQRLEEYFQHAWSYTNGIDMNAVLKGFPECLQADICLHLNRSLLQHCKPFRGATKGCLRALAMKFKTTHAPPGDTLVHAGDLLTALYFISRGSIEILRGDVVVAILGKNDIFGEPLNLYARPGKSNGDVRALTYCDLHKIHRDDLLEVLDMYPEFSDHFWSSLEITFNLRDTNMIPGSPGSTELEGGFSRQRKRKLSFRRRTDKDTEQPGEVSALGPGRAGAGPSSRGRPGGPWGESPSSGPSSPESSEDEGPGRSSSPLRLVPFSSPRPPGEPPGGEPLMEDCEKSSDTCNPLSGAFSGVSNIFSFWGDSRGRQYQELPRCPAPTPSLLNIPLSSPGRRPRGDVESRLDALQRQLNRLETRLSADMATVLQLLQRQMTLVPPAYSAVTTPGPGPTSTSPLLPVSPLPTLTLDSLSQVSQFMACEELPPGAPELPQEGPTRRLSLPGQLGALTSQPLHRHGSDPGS

Staphylococcus aureus [33] = assay: Antimicrobial activity against Staphylococcus aureus isolate MILES HALL after 24 hrs by broth microdilution method; assay type: functional; method in brief: as §3
Staphylococcus aureus [34] = assay: Antimicrobial activity against Staphylococcus aureus isolate RN1030 after 24 hrs by broth microdilution method; assay type: functional; conditions: isolate RN1030, 24 h; method in brief: as §3
Staphylococcus aureus [35] = assay: Antimicrobial activity against Staphylococcus aureus isolate 934334 after 24 hrs by broth microdilution method; assay type: functional; conditions: isolate 934334, 24 h; method in brief: as §1
Mus musculus [36] = assay: Acute toxicity in KM mouse assessed as kidney abnormality at 250 mg/kg, iv measured for 14 days by necropsy; assay type: organism-based; set-up: dose 250 mg/kg, route intravenous; conditions: in vivo, 336 h; method in brief: as §2
Staphylococcus aureus [37] = assay: Antimicrobial activity against Staphylococcus aureus isolate CL 939 after 24 hrs by broth microdilution method; assay type: functional; conditions: isolate CL 939, 24 h; method in brief: as §3
[38] = Cmax in Sprague-Dawley rat at 25 mg/kg, po; assay type: ADME, organism-based; set-up: dose 25 mg/kg, route oral; conditions: in vivo

## CCCC[C@H](CN(O)C=O)C(=O)N1CC=C[C@H]1C(=O)Nc1ccc(F)c[n+]1[O-]
Enterococcus faecalis
  MIC: 4 µg/mL (≈ 10.1 µM)
Staphylococcus aureus [1]
  MIC: 0.5 µg/mL (≈ 1.27 µM)
Mus musculus [2]
  Activity: Non-toxic
[3]
  Vd: 1.72 L/kg
Haemophilus influenzae [4]
  MIC: 2 µg/mL (≈ 5.07 µM)
Streptococcus pneumoniae
  MIC: 1 µg/mL (≈ 2.54 µM)
Staphylococcus aureus [5]
  MIC: 2 µg/mL (≈ 5.07 µM)
Haemophilus influenzae [6]
  MIC: 1 µg/mL (≈ 2.54 µM)
Staphylococcus aureus [7]
  MIC: 0.5 µg/mL (≈ 1.27 µM)
Escherichia coli [8]
  MIC: 64 µg/mL (≈ 162 µM)
Escherichia coli [9]
  MIC: > 64 µg/mL
Staphylococcus aureus [10]
  MIC: 0.5 µg/mL (≈ 1.27 µM)
Staphylococcus aureus [11]
  MIC: 1 µg/mL (≈ 2.54 µM)
Streptococcus pyogenes
  MIC: 2 µg/mL (≈ 5.07 µM)
Staphylococcus aureus [12]
  MIC: 2 µg/mL (≈ 5.07 µM)
Moraxella catarrhalis
  MIC: ≤ 0.06 µg/mL
[13]
  AUC(0-inf): 1960 ng·h/mL
Staphylococcus aureus [14]
  MIC: 0.25 µg/mL (≈ 0.634 µM)
[15]
  solubility: soluble
Staphylococcus aureus [16]
  MIC: 0.25 µg/mL (≈ 0.634 µM)
Staphylococcus aureus [17]
  MIC: 0.5 µg/mL (≈ 1.27 µM)
[18]
  AUC(0-t): 1950 ng·h/mL
[19]
  LD50 at 336 h: > 250 mg/kg
Mus musculus [20]
  Activity: Non-toxic
Haemophilus influenzae [21]
  MIC: ≤ 0.06 µg/mL
[22]
  Tmax: 41.3 min
Staphylococcus aureus [23]
  mortality at 10 mg/kg: 30%
[24]
  AUC(0-t): 3320 ng·h/mL
Enterococcus faecium
  MIC: 2 µg/mL (≈ 5.07 µM)
[25]
  MRT last: 33.8 min
[26]
  Stability: Stable
Staphylococcus aureus [27]
  MIC: 1 µg/mL (≈ 2.54 µM)
Staphylococcus aureus [28]
  MIC: 0.5 µg/mL (≈ 1.27 µM)
Staphylococcus aureus [29]
  mortality at 20 mg/kg: 10%
Staphylococcus aureus [30]
  MIC: 0.5 µg/mL (≈ 1.27 µM)
Staphylococcus aureus [31]
  MIC: 0.125 µg/mL (≈ 0.317 µM)
Staphylococcus aureus [32]
  MIC: 0.5 µg/mL (≈ 1.27 µM)
hERG (KCNH2)
  inhibition at 1 µM: 4.55%
Staphylococcus aureus [33]
  MIC: 0.5 µg/mL (≈ 1.27 µM)
Staphylococcus aureus [34]
  MIC: 0.5 µg/mL (≈ 1.27 µM)
Staphylococcus aureus [35]
  MIC: 1 µg/mL (≈ 2.54 µM)
Mus musculus [36]
  Activity: Non-toxic
Staphylococcus aureus [37]
  MIC: 0.125 µg/mL (≈ 0.317 µM)
[38]
  Cmax: 1390 ng/mL
